Reference: ChEMBL document CHEMBL4270630

Columns and labels:
[1] = Cytotoxicity against MDCK cells assessed as reduction in cell viability after 3 days by MTS assay; format: cell-based, Canis lupus familiaris; settings: dog, MDCK cells
Influenza B virus [2] = assay: Antiviral activity against Influenza B virus B/HK/05/72 infected in MDCK cells assessed as reduction in virus-induced cytopathic effect after 3 days by microscopic method; format: functional, organism-based; settings: B/Hong Kong/05/1972, MDCK, 72 h
In short: (§1)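 Semi-confluent MDCK cells were infected at an MOI of 0.0004 PFU/cell in Ultra-MDCK infection medium with 2 μg/mL TPCK-trypsin, together with compounds. After 3 days at 35 °C, CPE was scored by microscopy and confirmed by MTS formazan viability. EC50 is the concentration giving 50% inhibition of virus-induced CPE. Values are means of two to five independent tests.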

Influenza A virus [3] = assay: Antiviral activity against Influenza A virus A/Virginia/ATCC3/2009(H1N1pdm) infected in MDCK cells after 3 days by MTS assay; format: functional, organism-based, Influenza A virus (A/Virginia/03/2009(H1N1)); settings: 72 h; in short: as §1
H3N2 subtype [4] = assay: Antiviral activity against Influenza A virus A/HK/7/87(H3N2) infected in MDCK cells after 3 days by MTS assay; format: functional, organism-based; settings: A/Hong Kong/7/1987(H3N2), 72 h; in short: as §1
H3N2 subtype [5] = assay: Antiviral activity against Influenza A virus A/HK/7/87(H3N2) infected in MDCK cells assessed as reduction in virus-induced cytopathic effect after 3 days by microscopic method; format: functional, organism-based; settings: A/Hong Kong/7/1987(H3N2), 72 h; in short: as §1
Influenza B virus [6] = assay: Antiviral activity against Influenza B virus B/HK/05/72 infected in MDCK cells after 3 days by MTS assay; format: functional, organism-based; settings: B/Hong Kong/05/1972, MDCK, 72 h; in short: as §1
[7] = Cytotoxicity against MDCK cells assessed as alteration in cell morphology after 3 days by microscopic method; format: cell-based, Canis lupus familiaris; settings: dog
In short: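 Mock-infected MDCK cells were treated with compounds in parallel with the antiviral assay, 3 days at 35 °C. MCC is the concentration causing minimal change in cell morphology by microscopy. CC50 is the 50% cytotoxic concentration by MTS formazan viability assay.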

Influenza A virus [8] = assay: Antiviral activity against Influenza A virus A/PR/8/34(H1N1) infected in MDCK cells assessed as reduction in virus-induced cytopathic effect after 3 days by microscopic method; format: functional, organism-based, A/Puerto Rico/8/1934(H1N1); settings: Influenza A virus, A/Puerto Rico/8/1934(H1N1), MDCK, 72 h; in short: as §1
Influenza A virus [9] = assay: Antiviral activity against Influenza A virus A/PR/8/34(H1N1) infected in MDCK cells after 3 days by MTS assay; format: functional, organism-based, A/Puerto Rico/8/1934(H1N1); settings: Influenza A virus, A/Puerto Rico/8/1934(H1N1), MDCK, 72 h; in short: as §1
Influenza A virus [10] = assay: Antiviral activity against Influenza A virus A/Virginia/ATCC3/2009(H1N1pdm) infected in MDCK cells assessed as reduction in virus-induced cytopathic effect after 3 days by microscopic method; format: functional, organism-based, Influenza A virus (A/Virginia/03/2009(H1N1)); settings: 72 h; in short: as §1
Influenza A virus [11] = assay: Antiviral activity against Influenza A virus A/PR/8/34(H1N1) GFP-fused pseudotyped lentiviral particle expressing H1-HA/N1-NA infected in MDCK cells assessed as inhibition of pseudoparticle entry after 3 days by flow cytometry; format: functional, organism-based; settings: A/Puerto Rico/8/1934(H1N1)
In short: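 MDCK cells were seeded at 7500/well and one day later were exposed to compounds plus GFP lentiviral pseudoparticles bearing A/PR/8/34 H1-HA and N1-NA, with HA0 activated by trypsin. After 3 days the cells were trypsinized, fixed in paraformaldehyde and analysed for GFP by flow cytometry. Entry inhibition was taken as the reduction in GFP signal. Data are the mean ± SEM of four independent experiments.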

SMILES	CC50 at 72 h [1] [µM]	EC50 (Influenza B virus [2]) [µM]	EC50 (Influenza A virus [3]) [µM]	EC50 (H3N2 subtype [4]) [µM]	EC50 (H3N2 subtype [5]) [µM]	EC50 (Influenza B virus [6]) [µM]	MCC at 72 h [7] [µM]	EC50 (Influenza A virus [8]) [µM]	EC50 (Influenza A virus [9]) [µM]	EC50 (Influenza A virus [10]) [µM]	inhibition (Influenza A virus [11])
CC(=O)N[C@H]1[C@H](O[C@@H]2c3ccc(c(Cl)c3)Oc3cc4cc(c3O)Oc3ccc(cc3Cl)C[C@H]3NC(=O)[C@H](n5cc(CO[C@@H]6[C@H](OCc7ccccc7)[C@@H](OCc7ccccc7)[C@H](O[C@H]7[C@H](OCc8ccccc8)[C@@H](OCc8ccccc8)[C@H](Sc8ccccc8)O[C@@H]7COCc7ccccc7)O[C@@H]6COCc6ccccc6)nn5)c5ccc(O)c(c5)Oc5cc(O)cc(c5)[C@H](NC3=O)C(=O)N[C@H]4C(O)N[C@H]3C(=O)N[C@H]2C(=O)N[C@@H](C(=O)O)c2cc(O)cc(O)c2-c2cc3ccc2O)O[C@H](CO)[C@@H](O)[C@@H]1O (some centres undefined)	> 100	6.6	7.3	20	8.9	4	≥ 20	> 100	> 100	8.9	
CC(=O)N[C@H]1[C@H](O[C@@H]2c3ccc(c(Cl)c3)Oc3cc4cc(c3O)Oc3ccc(cc3Cl)C[C@H]3NC(=O)[C@H](n5cc(COC[C@H]6O[C@@H]7OC(C)(C)O[C@@H]7[C@H]7OC(C)(C)O[C@H]76)nn5)c5ccc(O)c(c5)Oc5cc(O)cc(c5)[C@H](NC3=O)C(=O)N[C@H]4C(O)N[C@H]3C(=O)N[C@H]2C(=O)N[C@@H](C(=O)O)c2cc(O)cc(O)c2-c2cc3ccc2O)O[C@H](CO)[C@@H](O)[C@@H]1O (some centres undefined)	> 100	39	43	24	39	29	≥ 100	52	47	45	
CCCCCCCCCCCCCCCCOCc1cn([C@H]2C(=O)N[C@@H]3Cc4ccc(c(Cl)c4)Oc4cc5cc(c4O)Oc4ccc(cc4Cl)[C@@H](O[C@@H]4O[C@H](CO)[C@@H](O)[C@H](O)[C@H]4NC(C)=O)[C@H]4NC(=O)[C@H](NC(O)[C@@H]5NC(=O)[C@@H](NC3=O)c3cc(O)cc(c3)Oc3cc2ccc3O)c2ccc(O)c(c2)-c2c(O)cc(O)cc2[C@H](C(=O)O)NC4=O)nn1 (some centres undefined)	7.6	1.8	1.8	≤ 1.6	≤ 8.9	1.3	≥ 4	1.6	1.8	1.8	
CCCCCCCCCCOCc1cn([C@H]2C(=O)N[C@@H]3Cc4ccc(c(Cl)c4)Oc4cc5cc(c4O)Oc4ccc(cc4Cl)[C@@H](O[C@@H]4O[C@H](CO)[C@@H](O)[C@H](O)[C@H]4NC(C)=O)[C@H]4NC(=O)[C@H](NC(O)[C@@H]5NC(=O)[C@@H](NC3=O)c3cc(O)cc(c3)Oc3cc2ccc3O)c2ccc(O)c(c2)-c2c(O)cc(O)cc2[C@H](C(=O)O)NC4=O)nn1 (some centres undefined)	3.7	> 100	> 100	> 100	> 100	> 100	4	> 100	> 100	> 100	
CCc1ccccc1OCCN1CCCCCC1											Dose-dependent effect
CCCCCCOCc1cn([C@H]2C(=O)N[C@@H]3Cc4ccc(c(Cl)c4)Oc4cc5cc(c4O)Oc4ccc(cc4Cl)[C@@H](O[C@@H]4O[C@H](CO)[C@@H](O)[C@H](O)[C@H]4NC(C)=O)[C@H]4NC(=O)[C@H](NC(O)[C@@H]5NC(=O)[C@@H](NC3=O)c3cc(O)cc(c3)Oc3cc2ccc3O)c2ccc(O)c(c2)-c2c(O)cc(O)cc2[C@H](C(=O)O)NC4=O)nn1 (some centres undefined)	53	17	> 100	13	15	11	≥ 20	> 100	> 100	> 100	
CC(=O)N[C@H]1[C@H](O[C@@H]2c3ccc(c(Cl)c3)Oc3cc4cc(c3O)Oc3ccc(cc3Cl)C[C@H]3NC(=O)[C@H](n5cc(CCOc6c7cc(C(C)(C)C)cc6Cc6cc(C(C)(C)C)cc(c6O)Cc6cc(C(C)(C)C)cc(c6O)Cc6cc(C(C)(C)C)cc(c6O)C7)nn5)c5ccc(O)c(c5)Oc5cc(O)cc(c5)[C@H](NC3=O)C(=O)N[C@H]4C(O)N[C@H]3C(=O)N[C@H]2C(=O)N[C@@H](C(=O)O)c2cc(O)cc(O)c2-c2cc3ccc2O)O[C@H](CO)[C@@H](O)[C@@H]1O (some centres undefined)	≥ 58	> 100	6.7	5.2	> 100	5.7	≥ 20	> 100	43	8.9	
COC(=O)[C@@H]1NC(=O)[C@@H]2NC(=O)[C@H](NC(=O)[C@@H]3NC(=O)[C@H]4NC(=O)[C@H](NC(=O)[C@H](Nc5c(NCc6ccc(-c7ccccc7)cc6)c(=O)c5=O)c5ccc(O)c(c5)Oc5cc4cc(O)c5C)[C@H](O)c4ccc(cc4)Oc4cc3cc(c4O)Oc3ccc(cc3)[C@H]2O)c2ccc(O)c(c2)-c2c(O)cc(O)cc21											Dose-dependent effect
CCCCCCCCCCCCOCc1cn([C@H]2C(=O)N[C@@H]3Cc4ccc(c(Cl)c4)Oc4cc5cc(c4O)Oc4ccc(cc4Cl)[C@@H](O[C@@H]4O[C@H](CO)[C@@H](O)[C@H](O)[C@H]4NC(C)=O)[C@H]4NC(=O)[C@H](NC(O)[C@@H]5NC(=O)[C@@H](NC3=O)c3cc(O)cc(c3)Oc3cc2ccc3O)c2ccc(O)c(c2)-c2c(O)cc(O)cc2[C@H](C(=O)O)NC4=O)nn1 (some centres undefined)	2.3	> 100	> 100	> 100	> 100	> 100	9.3	> 100	> 100	> 100	
CCCCCCCCOCc1cn([C@H]2C(=O)N[C@@H]3Cc4ccc(c(Cl)c4)Oc4cc5cc(c4O)Oc4ccc(cc4Cl)[C@@H](O[C@@H]4O[C@H](CO)[C@@H](O)[C@H](O)[C@H]4NC(C)=O)[C@H]4NC(=O)[C@H](NC(O)[C@@H]5NC(=O)[C@@H](NC3=O)c3cc(O)cc(c3)Oc3cc2ccc3O)c2ccc(O)c(c2)-c2c(O)cc(O)cc2[C@H](C(=O)O)NC4=O)nn1 (some centres undefined)	13	1.8	1.9	1.5	2.1	1.9	≥ 4	> 100	2.2	1.8	
CC(C)c1ccccc1NCCN1CCCCC1											Dose-dependent effect
CCN(CC)CCCC(C)Nc1ccnc2cc(Cl)ccc12 (centres undefined)											Dose-dependent effect
